The structures appear in SMILES notation.

Here are results for 20 compounds from ChEMBL document CHEMBL1139245, “Synthesis and antiinflammatory activity of some new 1,3,5-trisubstituted pyrazolines bearing benzene sulfonamide” (Bioorg Med Chem Lett, 2009).

Series [1] relates to Rattus norvegicus. In words: Antiinflammatory activity in carrageenan-induced Wistar rat paw edema model assessed as increase in paw volume at 20 mg/kg, po measured 3 hrs after carrageenan challenge relative to control. It counts as functional. In outline:
(§1)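 Wistar rats of either sex (150–175 g), fasted 16 h overnight, groups of six; compound dosed orally at 20 mg/kg bw. 30 min later 0.1 ml of 1% carrageenan in normal saline injected into subplantar aponeurosis of left hind paw. Paw volume read by plethysmometer at 0, 3 and 5 h; increase in volume (ml, SEM) and % inhibition versus control.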
(The carrageenan paw model is a standard test of acute inflammation.)

The subject of series [2] is Rattus norvegicus. Nature of the series: Antiinflammatory activity in carrageenan-induced Wistar rat paw edema model assessed as increase in paw volume at 20 mg/kg, po measured 5 hrs after carrageenan challenge relative to control. It counts as functional. The procedure, abridged:
as §1

Series [3] relates to Rattus norvegicus. Nature of the series: Gastrointestinal toxicity in Wistar rat assessed as induction of gastric ulceration at 60 mg/kg, po. The format is organism-based, Stomach. Set-up: dose 60 mg/kg, route oral. As to conditions: in vivo. In outline: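 Acute gastric ulcerogenicity in Wistar rats given 60 mg/kg bw orally. Animals sacrificed under deep ether anesthesia 6 h after treatment. Stomachs removed and opened along the greater curvature, then examined for lesions or bleeding.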

In series [4] the target is Prostaglandin G/H synthase 1 (Ovis aries) (UniProt P05979). In words: Inhibition of recombinant COX1 at 0.05 uM.
Sequence of Prostaglandin G/H synthase 1 (Ovis aries) (P05979 whole entry, looked up): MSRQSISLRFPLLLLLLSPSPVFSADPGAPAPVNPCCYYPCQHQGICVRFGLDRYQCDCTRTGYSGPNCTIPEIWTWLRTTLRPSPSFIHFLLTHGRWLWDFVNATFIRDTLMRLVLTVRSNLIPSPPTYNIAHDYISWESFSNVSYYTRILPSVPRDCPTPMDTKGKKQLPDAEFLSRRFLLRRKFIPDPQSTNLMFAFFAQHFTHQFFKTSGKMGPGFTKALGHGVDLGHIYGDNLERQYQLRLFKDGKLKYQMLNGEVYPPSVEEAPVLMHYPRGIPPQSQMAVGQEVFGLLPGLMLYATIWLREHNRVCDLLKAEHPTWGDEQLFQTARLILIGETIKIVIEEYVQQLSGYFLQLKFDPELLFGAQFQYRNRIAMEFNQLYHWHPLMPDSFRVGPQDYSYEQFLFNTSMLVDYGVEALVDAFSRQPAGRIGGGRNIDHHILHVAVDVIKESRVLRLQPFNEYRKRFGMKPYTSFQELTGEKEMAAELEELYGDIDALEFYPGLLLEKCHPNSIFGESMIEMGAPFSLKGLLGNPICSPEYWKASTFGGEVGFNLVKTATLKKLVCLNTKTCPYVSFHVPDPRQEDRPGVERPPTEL
Series [5] deals with Prostaglandin G/H synthase 2 (Ovis aries) (UniProt P79208). Nature of the series: Inhibition of recombinant COX2 at 0.05 uM.
Sequence of Prostaglandin G/H synthase 2 (Ovis aries) (P79208 whole entry, looked up): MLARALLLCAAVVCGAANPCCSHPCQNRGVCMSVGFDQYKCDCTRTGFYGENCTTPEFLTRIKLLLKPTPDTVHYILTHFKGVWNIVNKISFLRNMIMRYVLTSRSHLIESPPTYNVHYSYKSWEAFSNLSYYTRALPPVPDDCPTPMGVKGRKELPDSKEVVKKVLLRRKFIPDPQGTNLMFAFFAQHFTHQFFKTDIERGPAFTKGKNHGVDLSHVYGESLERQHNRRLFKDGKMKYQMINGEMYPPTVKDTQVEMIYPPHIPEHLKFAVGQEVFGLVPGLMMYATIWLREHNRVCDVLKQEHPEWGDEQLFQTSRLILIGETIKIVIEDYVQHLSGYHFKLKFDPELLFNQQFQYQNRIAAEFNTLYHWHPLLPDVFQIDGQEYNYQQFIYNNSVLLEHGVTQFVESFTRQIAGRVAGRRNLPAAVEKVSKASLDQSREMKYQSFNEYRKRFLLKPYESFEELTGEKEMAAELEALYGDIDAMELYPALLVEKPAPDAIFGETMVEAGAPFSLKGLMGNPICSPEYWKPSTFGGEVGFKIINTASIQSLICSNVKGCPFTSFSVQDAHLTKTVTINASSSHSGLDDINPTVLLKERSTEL

Turning to `COc1ccc(C2=NN(c3ccc(S(N)(=O)=O)cc3)C(c3ccccc3Cl)C2)c(O)c1` (stereo unspecified), the Activity in the series on Rattus norvegicus [1] is 60%; in the series on Rattus norvegicus [2], 35.3%.
Usually inhibition stands for the change of the read-out against control, counted positive when it falls. Turning to `COc1ccc(C2=NN(c3ccc(S(N)(=O)=O)cc3)C(c3cc(OC)c(OC)c(OC)c3)C2)c(OC)c1` (stereo unspecified), the Activity was 83.3% in the series with Rattus norvegicus [1], 76.6% in the series with Rattus norvegicus [2] and “Non-toxic” in the series on Rattus norvegicus [3]. Moreover, the inhibition in series [4] came out at 30%; in series [5], 38.6%.
Consider `COc1ccc(C2=NN(c3ccc(S(N)(=O)=O)cc3)C(c3cc(OC)c(OC)c(OC)c3)C2)c(O)c1` (stereo unspecified), for which the Activity in the series on Rattus norvegicus [1] and in the series on Rattus norvegicus [2] was 0% in each case.
In the case of `COc1ccc(C2=NN(c3ccc(S(N)(=O)=O)cc3)C(c3cccc(O)c3)C2)c(OC)c1` (stereo unspecified), the Activity is on record as 26.6% with Rattus norvegicus [1] and 5.3% in the series on Rattus norvegicus [2].
The like results for `COc1ccc(C2=NN(c3ccc(S(N)(=O)=O)cc3)C(c3ccccc3)C2)c(O)c1` (stereo unspecified) were, in that order, 0% and 0%.
In the same order, the values of `COc1ccc(C2=NN(c3ccc(S(N)(=O)=O)cc3)C(c3cccc(O)c3)C2)c(O)c1` (stereo unspecified) are 33.3% and 8.3%.
The like results for `COc1ccc(C2CC(c3ccc(OC)cc3OC)=NN2c2ccc(S(N)(=O)=O)cc2)cc1` (stereo unspecified) were, in that order, 49.3% and 10.6%.
For `COc1ccc(C2=NN(c3ccc(S(N)(=O)=O)cc3)C(c3ccc(Cl)cc3)C2)c(OC)c1` (stereo unspecified), the Activity with Rattus norvegicus [1] is on record as 25%; with Rattus norvegicus [2], 6.6%.
The like results for `Cc1cc(=O)oc2c(C3=NN(c4ccc(S(N)(=O)=O)cc4)C(c4cccc(O)c4)C3)c(O)ccc12` (stereo unspecified) were, in that order, 20% and 30.6%.
Turning to `Cc1ccc(-c2cc(C(F)(F)F)nn2-c2ccc(S(N)(=O)=O)cc2)cc1` [CELECOXIB], the Activity in the series with Rattus norvegicus [2] is given as 40%.
For `COc1ccc(C2=NN(c3ccc(S(N)(=O)=O)cc3)C(c3ccc(Cl)cc3)C2)c(O)c1` (stereo unspecified), the Activity with Rattus norvegicus [1] amounted to 28.6%; with Rattus norvegicus [2], 46.3%.
Consider `COc1ccc(C2=NN(c3ccc(S(N)(=O)=O)cc3)C(c3ccccc3)C2)c(OC)c1` (stereo unspecified), for which the Activity with Rattus norvegicus [1] was 70%; with Rattus norvegicus [2] it was 66.5%; with Rattus norvegicus [3], “Non-toxic”. The inhibition in series [4] amounted to 73.2%; in series [5], 85.7%.
Regarding `COc1ccc(C2CC(c3ccc(OC)cc3O)=NN2c2ccc(S(N)(=O)=O)cc2)cc1` (stereo unspecified), the Activity was 27% with Rattus norvegicus [1] and 37.3% in the series with Rattus norvegicus [2].
Regarding `COc1ccc(C2=NN(c3ccc(S(N)(=O)=O)cc3)C(c3ccccc3Cl)C2)c(OC)c1` (stereo unspecified), the results for the Activity with Rattus norvegicus [1] and in the series with Rattus norvegicus [2] were 26.3% and 46.3%, respectively.
In the same order, the values of `COc1ccc(C2CC(c3c(O)ccc4c(C)cc(=O)oc34)=NN2c2ccc(S(N)(=O)=O)cc2)cc1` (stereo unspecified) are 20% and 10.6%.
The like results for `COc1ccc(C2CC(c3ccccc3O)=NN2c2ccc(S(N)(=O)=O)cc2)cc1` (stereo unspecified) were, in that order, 50% and 41.3%.
Take `COc1ccc(C2=NN(c3ccc(S(N)(=O)=O)cc3)C(c3ccc(N(C)C)cc3)C2)c(OC)c1` (stereo unspecified): the values for the Activity in the series with Rattus norvegicus [1], in the series on Rattus norvegicus [2] and in the series with Rattus norvegicus [3] were 79.6%, 79.6% and “Non-toxic”, respectively. Besides, the results for the inhibition in series [4] and in series [5] were 60.9% and 50%, respectively.
With `COc1ccc(C2CC(c3ccccc3O)=NN2c2ccc(S(N)(=O)=O)cc2)cc1OC` (stereo unspecified), the Activity turned out to be 52% in the series with Rattus norvegicus [1] and 10.6% in the series with Rattus norvegicus [2].
`COc1ccc(C2=NN(c3ccc(S(N)(=O)=O)cc3)C(c3ccc(OC)c(OC)c3)C2)c(O)c1` (stereo unspecified): the Activity in the series with Rattus norvegicus [1] turned out to be 9%; with Rattus norvegicus [2] it was 13%.
In the case of `COc1ccc(C2=NN(c3ccc(S(N)(=O)=O)cc3)C(c3cccc([N+](=O)[O-])c3)C2)c(OC)c1` (stereo unspecified), the values for the Activity in the series with Rattus norvegicus [1], with Rattus norvegicus [2] and with Rattus norvegicus [3] were 68.8%, 57.6% and “Non-toxic”, respectively. The inhibition in series [4] was 58.8%; in series [5], 42.9%.
